Published values pooled from the literature.
Lines come from different studies, so protocols differ.
Target: BDNF/NT-3 growth factors receptor (NTRK2, Homo sapiens, UniProt Q16620)

| Structure (SMILES) | test | setting | inhibition |
| --- | --- | --- | --- |
| O=C(Nc1ccc(Cl)cc1)Nc1cccc(C(=O)Nc2ccc3[nH]ncc3c2)c1 | enzyme activity, inhibitor, FRET | 1 µM | 18.8% |
| CNC(=O)c1cc2c(Oc3ccc(NC(=O)C4(C(=O)Nc5ccc(F)cc5)CC4)cc3)ccnc2cc1OC | enzyme activity, inhibitor, radiometric | 1 µM | 100% |
| COc1cc2ncnc(Nc3ccc(Oc4ccccc4)cc3C)c2cc1OC | enzyme activity, inhibitor | 1 µM | 11% |
| O=C(Nc1ccc(OC(F)(F)F)cc1)Nc1cccc(C(=O)Nc2ccc3[nH]ncc3c2)c1 | enzyme activity, inhibitor, FRET | 1 µM | 14.5% |
| CNC(=O)c1cc(Oc2ccc(NC(=O)Nc3ccc(Cl)c(C(F)(F)F)c3)cc2)ccn1 | cell-free assay | 0.3 µM | 14% |
| CN1CC(Oc2cnc(C#N)cc2-c2ccn3nc(NC(=O)C4CC4)cc3c2)C1 | enzyme activity, inhibitor | 1 µM | 4% |
| COc1cc2ncnc(Nc3ccc(Oc4ccccc4)c(C)c3C)c2cc1OC | enzyme activity, inhibitor | 1 µM | -3% |
| O=C(Nc1cccc(Cl)c1)Nc1cccc(C(=O)Nc2ccc3[nH]ncc3c2)c1 | enzyme activity, inhibitor, FRET | 1 µM | 20.2% |
| CC/C(=N\NC(=O)NCc1cccc(O)c1)c1ccc(O)c(C)c1O | enzyme activity, inhibitor | 0.1 µM | 2.2% |
| CCCS(=O)(=O)Nc1ccc(F)c(C(=O)c2c[nH]c3ncc(-c4ccc(Cl)cc4)cc23)c1F | enzyme activity, inhibitor | 1 µM | < 10% |
